Laboratory results taken from ChEMBL document CHEMBL1124785, “Synthesis, metabolism, and pharmacological activity of 3 alpha-hydroxy steroids which potentiate GABA-receptor-mediated chloride ion uptake in rat cerebral cortical synaptoneurosomes” (1990).

Experiments:
Rattus norvegicus [1] = organism: Rattus norvegicus; experiment: Effect on the potentiation of muscimol-stimulated 36Cl- uptake in rat brain synaptoneurosomes; assay type: functional
Procedure, shortened: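 Cerebral cortex synaptoneurosomes from adult male Sprague-Dawley rats (180-200 g), homogenized in Tris-Hepes buffer pH 7.4 with salts and glucose, filtered and washed. Tubes held 1 mg protein. Steroid plus 3 μM muscimol preincubated 10 min at 30 °C, then 0.5 µCi 36Cl- added. Uptake stopped after 5 s with ice-cold picrotoxin buffer and filtered. Counted by scintillation, in quadruplicate; increase measured over muscimol alone.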

Rattus norvegicus [2] = experiment: The recovery of radioactivity 20 min after administration of [3H]- labeled steroids to rat plasma; assay type: functional, organism-based
Procedure, shortened: (§1)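 Adult male Sprague-Dawley rats (240-260 g), four per group, were given 100 μCi tritiated steroid by tail vein in ethanol-saline. Blood and brain were collected 20 min later and aliquots counted for radioactivity (dpm/mL plasma, dpm/g brain). The brain/plasma ratio was also taken; means ± SE.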

Rattus norvegicus [3] = organism: Rattus norvegicus; experiment: Percent of total tritium in extracts of rat brain; assay type: functional
Procedure, shortened: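 Groups of four adult male Sprague-Dawley rats (240-260 g) received 100 μCi 3H-steroid in ethanol-saline by tail vein and were killed after 20 min. Brain was homogenized in chloroform/methanol (2:1) and the extract separated by HPLC (75% aqueous methanol) alongside unlabeled internal standards read at 280 nm. Fraction radioactivity was expressed as % of total brain tritium; means ± SE.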

Rattus norvegicus [4] = experiment: The recovery of radioactivity 20 min after administration of [3H]- labeled steroids to rat brain; assay type: functional, organism-based; procedure, shortened: as §1

For `C[C@]12CC[C@@H](O)C[C@H]1CC[C@@H]1[C@@H]2CC[C@]2(C)[C@@H](C(=O)CO)CC[C@@H]12`, which Potentiation (Rattus norvegicus [1]) is on record?
Its Potentiation is 7.7 nM/mg.

How did the Potentiation (Rattus norvegicus [1]) turn out when `C[C@]12CC[C@@H](O)C[C@@H]1CC[C@@H]1[C@@H]2CC[C@]2(C)[C@H](C#N)CC[C@@H]12` was run?
The Potentiation was -2.1 nM/mg.

Which Potentiation (Rattus norvegicus [1]) does the source give for `CC(=O)O[C@@H]1CC[C@@]2(C)[C@@H](CC[C@@H]3[C@@H]2CC[C@]2(C)[C@@H](C(C)=O)CC[C@@H]32)C1` here?
The Potentiation was 2.57 nM/mg.

How did the Potentiation (Rattus norvegicus [1]) turn out when `C[C@]12CC[C@@H](O)C[C@@H]1CC[C@@H]1[C@@H]2CC[C@]2(C)[C@@H](C(=O)COS(C)(=O)=O)CC[C@@H]12` was run?
The Potentiation was 7.9 nM/mg.

`C[C@]12CC[C@@H](O)C[C@H]1CC[C@@H]1[C@@H]2CC[C@]2(C)C(=O)CC[C@@H]12` [ETIOCHOLANOLONE] was tested. Which Potentiation (Rattus norvegicus [1]) did it give?
The Potentiation was 4.9 nM/mg.

Which Potentiation (Rattus norvegicus [1]) does the source give for `CC1([C@H]2CC[C@H]3[C@@H]4CC[C@@H]5C[C@H](O)CC[C@]5(C)[C@H]4CC[C@]23C)OCCO1` here?
Its Potentiation is -0.96 nM/mg.

`CC(=O)OCC(=O)[C@H]1CCC2C3CC[C@H]4C[C@H](O)CC[C@]4(C)C3=CC[C@@]21C` (some centres undefined) was tested. Which Potentiation (Rattus norvegicus [1]) did it give?
Its Potentiation is 0.34 nM/mg.

With `CC(=O)[C@H]1CC[C@H]2[C@@H]3CC[C@H]4C[C@H](O)CC[C@]4(C)[C@H]3CC[C@]12C` [BREXANOLONE] as the compound, how does the Potentiation (Rattus norvegicus [1]) read?
Its Potentiation is 10.9 nM/mg.

And the Recovery (Rattus norvegicus [2])?
The Recovery was 176000 dpm ml-1.

What about the Total tritium (Rattus norvegicus [3]) of the same compound?
Its Total tritium is 50.4%.

What about the Recovery (Rattus norvegicus [4]) of the same compound?
Its Recovery is 342000 dpm ml-1.

Which Potentiation (Rattus norvegicus [1]) does the source give for `CC(=O)OCC(=O)[C@H]1CC[C@H]2[C@@H]3CC[C@H]4C[C@H](OC(C)=O)CC[C@]4(C)[C@H]3CC[C@]12C` here?
The Potentiation was 1.37 nM/mg.

How did the Potentiation (Rattus norvegicus [1]) turn out when `CC(=O)[C@H]1CC[C@H]2[C@@H]3CC[C@@H]4C[C@H](O)CC[C@]4(C)[C@H]3[C@H](O)C[C@]12C` was run?
The Potentiation was 0.98 nM/mg.

`CC(=O)[C@H]1CC[C@H]2[C@@H]3CCC4=C[C@H](O)CC[C@]4(C)[C@H]3CC[C@]12C` was tested. Which Potentiation (Rattus norvegicus [1]) did it give?
Its Potentiation is 10.4 nM/mg.

How did the Potentiation (Rattus norvegicus [1]) turn out when `CC(=O)[C@H]1CC[C@H]2[C@@H]3CCC4=CC(=O)CC[C@]4(C)[C@H]3CC[C@]12C` [PROGESTERONE] was run?
The Potentiation was -1.8 nM/mg.

What does the source list for `C[C@]12CC[C@@H](O)C[C@@H]1CC[C@@H]1[C@@H]2CC[C@]2(C)[C@@H](C(=O)CO)CC[C@@H]12`?
Potentiation (Rattus norvegicus [1]): 13.1 nM/mg; Recovery (Rattus norvegicus [2]): 316000 dpm ml-1; Total tritium (Rattus norvegicus [3]): 48.1%; Recovery (Rattus norvegicus [4]): 212000 dpm ml-1

With `C[C@]12CC[C@@H](O)C[C@@H]1CC[C@@H]1[C@@H]2CC[C@]2(C)/C(=N\O)CC[C@@H]12` as the compound, how does the Potentiation (Rattus norvegicus [1]) read?
Its Potentiation is -1.91 nM/mg.

For `CC(=O)OCC(=O)[C@H]1CC[C@H]2[C@@H]3CC[C@@H]4C[C@H](O)CC[C@]4(C)[C@H]3CC[C@]12C`, which Potentiation (Rattus norvegicus [1]) is on record?
The Potentiation was 10.3 nM/mg.

With `CC(=O)[C@H]1CC[C@H]2[C@@H]3CC[C@@H]4C[C@H](O)CC[C@]4(C)[C@H]3C[C@H](O)[C@]12C` as the compound, how does the Potentiation (Rattus norvegicus [1]) read?
The Potentiation was -2.58 nM/mg.

With `C[C@]12CC=C3C(CC[C@H]4C[C@H](O)CC[C@]34C)C1CC[C@@H]2C(=O)CO` (some centres undefined) as the compound, how does the Potentiation (Rattus norvegicus [1]) read?
Its Potentiation is 1.4 nM/mg.

How did the Potentiation (Rattus norvegicus [1]) turn out when `C[C@]12CCC(=O)C[C@@H]1CC[C@@H]1[C@@H]2CC[C@]2(C)C(C(=O)CO)CC[C@@H]12` (some centres undefined) was run?
Its Potentiation is -1.95 nM/mg.

And the Total tritium (Rattus norvegicus [3])?
The Total tritium was 46.1%.

For `CC(=O)O[C@@H]1CC[C@@]2(C)[C@@H](CC[C@@H]3[C@@H]2CC[C@]2(C)[C@@H](C(=O)CO)CC[C@@H]32)C1`, which Potentiation (Rattus norvegicus [1]) is on record?
Its Potentiation is 0.48 nM/mg.

With `CC(=O)[C@H]1CCC2C3CCC4=C[C@@H](O)CC[C@]4(C)C3CC[C@@]21C` (some centres undefined) as the compound, how does the Potentiation (Rattus norvegicus [1]) read?
The Potentiation was 1.43 nM/mg.

How did the Potentiation (Rattus norvegicus [1]) turn out when `CC(=O)C1CC[C@H]2[C@@H]3CC[C@H]4CC(=O)CC[C@]4(C)[C@H]3CC[C@]12C` (some centres undefined) was run?
The Potentiation was 2.63 nM/mg.

What about the Total tritium (Rattus norvegicus [3]) of the same compound?
Its Total tritium is 40.6%.

How did the Potentiation (Rattus norvegicus [1]) turn out when `CC(=O)C1CC[C@H]2[C@@H]3CC[C@H]4C/C(=N\O)CCC4(C)[C@H]3CCC12C` (some centres undefined) was run?
Its Potentiation is -3.26 nM/mg.

For `C[C@]12CC[C@@H](O)C[C@@H]1CC[C@@H]1[C@@H]2CC[C@]2(C)C(=O)CC[C@@H]12` [ANDROSTERONE], which Potentiation (Rattus norvegicus [1]) is on record?
Its Potentiation is 7 nM/mg.

How did the Potentiation (Rattus norvegicus [1]) turn out when `CC(=O)[C@@H]1CC[C@H]2[C@@H]3CC[C@H]4C[C@H](O)CC[C@]4(C)[C@H]3CC[C@]12C` was run?
Its Potentiation is 1.12 nM/mg.

With `CC1([C@H]2CC[C@H]3[C@@H]4CC[C@H]5C[C@H](O)CC[C@]5(C)[C@H]4CC[C@]23C)OCCO1` as the compound, how does the Potentiation (Rattus norvegicus [1]) read?
The Potentiation was 0.16 nM/mg.

How did the Potentiation (Rattus norvegicus [1]) turn out when `CC(=O)OCC(=O)[C@H]1CC[C@H]2[C@@H]3CC[C@H]4C[C@H](O)CC[C@]4(C)[C@H]3CC[C@]12C` was run?
Its Potentiation is 12.2 nM/mg.

`CC(=O)[C@H]1CC[C@H]2[C@@H]3CC[C@H]4C[C@H](O)CC[C@]4(C)[C@H]3[C@H](O)C[C@]12C` was tested. Which Potentiation (Rattus norvegicus [1]) did it give?
Its Potentiation is 0.7 nM/mg.

With `CC(=O)[C@H]1CCC2C3CC[C@H]4C[C@H](O)CC[C@]4(C)C3=CC[C@@]21C` (some centres undefined) as the compound, how does the Potentiation (Rattus norvegicus [1]) read?
Its Potentiation is 1.23 nM/mg.

How did the Potentiation (Rattus norvegicus [1]) turn out when `COC(=O)[C@H]1CC[C@H]2[C@@H]3CC[C@H]4C[C@H](O)CC[C@]4(C)[C@H]3CC[C@]12C` was run?
The Potentiation was 3.6 nM/mg.

How did the Potentiation (Rattus norvegicus [1]) turn out when `C[C@]12CC[C@@H](O)C[C@@H]1CC[C@@H]1[C@@H]2CC[C@]2(C)[C@@H](C#N)CC[C@@H]12` was run?
Its Potentiation is 13 nM/mg.

`C[C@H](O)[C@H]1CC[C@H]2[C@@H]3CC[C@H]4C[C@H](O)CC[C@]4(C)[C@H]3CC[C@]12C` was tested. Which Potentiation (Rattus norvegicus [1]) did it give?
The Potentiation was 1.97 nM/mg.
